The text below walks through data of ChEMBL document CHEMBL4052630, “Design, synthesis and evaluation of scutellarein-O-acetamidoalkylbenzylamines as potential multifunctional agents for the treatment of Alzheimer's disease” (Eur J Med Chem, 2017).

The nature of data set [1]: Metal chelating activity assessed as compound-Al3+ complex formation by measuring shift in maximum absorption wavelength at 37.5 uM after 30 mins by UV-vis spectrophotometric method. An outline of the steps: (§1)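 UV absorption scanned from 200 to 600 nm after 30 min at room temperature in methanol. Compound and each metal salt (CuCl2, ZnCl2, AlCl3, FeSO4) were at 37.5 µM final. Spectra compared with and without metal.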

Data set [2] in a line: Cytotoxicity against human SH-SY5Y cells assessed as cell viability at 100 uM after 24 hrs by MTT assay relative to control. Format: cell-based. Conditions: read-out: Activity. The procedure, abridged: (§2)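 SH-SY5Y cells grown in DMEM with 10% FBS at 37 °C, 5% CO2, seeded 4 × 10^4 cells/well and incubated 24 h. Compounds given at 1, 10 and 100 µM (1% DMSO final) for 24 h. MTT (5 mg/ml) added for 4 h, cells lysed overnight in DMF/SDS, absorbance read at 590 nm against control. Three independent experiments.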

For data set [3], the target named is Amyloid-beta precursor protein (Homo sapiens) (UniProt P05067). Put plainly: Inhibition of amyloid beta (1 to 42) (unknown origin) self aggregation at 50 uM after 24 hrs by ThT-based fluorometric method relative to control. An outline of the steps:
(§3)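 Aβ1-42 (25 µM final) incubated 24 h at 37 °C with or without compound (1-50 µM) in 50 mM phosphate buffer pH 7.4. Thioflavin T (5 µM in glycine-NaOH pH 8.5) then added, fluorescence read at ex 446/em 490 nm. Inhibition = (1-IFi/IFc)×100 after background subtraction. Run in triplicate.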

For data set [4], the system named is PC-12. Kind of data set: Neuroprotective activity against H2O2 induced cell injury in rat PC12 cells assessed as increase in cell viability preincubated for 24 hrs followed by incubation with H2O2 for 2 hrs measured after 24 hrs by MTT assay. Format: functional, cell-based. The procedure, abridged: (§4)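 PC12 cells in phenol-red-free DMEM with 10% FCS, plated at 10^5 cells/well. Cells preincubated 24 h with compound (1.0 or 10.0 µM; dissolved in 2% DMSO, diluted in PBS), then exposed to H2O2 100 µM for 2 h. Medium replaced; viability assessed 24 h later by MTT (4 h, 37 °C), lysis in DMF/SDS, A590.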

Data set [5] concerns the target Acetylcholinesterase (Electrophorus electricus) (UniProt O42275). Kind of data set: Mixed type inhibition of electric eel AChE at 10 to 40 nM preincubated for 15 mins followed by varying levels of acetylthiocholine substrate addition by Lineweaver-Burk plot analysis. The procedure, abridged: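 Electric eel AChE (10 µL of 0.5 U/mL) in 0.1 M phosphate pH 8.0 with DTNB, pre-incubated 15 min at 37 °C with three inhibitor concentrations. Acetylthiocholine added at 0.1–0.4 mM and hydrolysis read at 412 nm, with an inhibitor-free control. Lineweaver-Burk plots by weighted least squares; slopes replotted against inhibitor concentration.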

A short description of data set [6]: Metal chelating activity assessed as mole fraction of compound required to show 1:1 stoichiometry for Cu2+-compound complex up to 37.5 uM after 30 mins by UV-vis spectrophotometric method. An outline of the steps:
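Molar-ratio titration in methanol: compound fixed at 37.5 µM final with CuCl2 at 3.75-93.75 µM final. Absorbance at 386 nm taken after numerical subtraction of CuCl2 and compound spectra, and plotted against mole fraction of compound. Stoichiometry taken from the intersection of two straight lines.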

Data set [7] deals with Amyloid-beta precursor protein (Homo sapiens) (UniProt P05067). Kind of data set: Inhibition of amyloid beta (1 to 42) (unknown origin) self aggregation at 12.5 uM after 24 hrs by ThT-based fluorometric method relative to control. The procedure, abridged:
as §3

Data set [8] has the same target. Kind of data set: Inhibition of amyloid beta (1 to 42) (unknown origin) self-induced aggregation after 24 hrs by ThT-based fluorometric method. The procedure, abridged: as §3
For data set [9] the target is unchanged. Put plainly: Inhibition of amyloid beta (1 to 42) (unknown origin) self aggregation at 25 uM after 24 hrs by ThT-based fluorometric method relative to control. An outline of the steps: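 Aβ1-42 (25 µM final) incubated at 37 °C for 24 h ± compound in 50 mM phosphate buffer pH 7.4, with DMSO stocks diluted in buffer. Then 5 µM thioflavin T in 50 mM glycine-NaOH pH 8.5 was added and read at ex 446/em 490 nm. Run in triplicate. % inhibition = (1−IFi/IFc)×100 after background subtraction.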

Data set [10] has as its target Acetylcholinesterase (Electrophorus electricus, UniProt O42275). Kind of data set: Inhibition of electric eel AChE using acetylthiocholine iodide as substrate after 15 mins by Ellman's method.
Data set [11] in a line: Metal chelating activity assessed as compound-Cu2+ complex formation by measuring red shift at 37.5 uM after 30 mins by UV-vis spectrophotometric method. An outline of the steps: as §1
Data set [12] deals with Acetylcholinesterase (Homo sapiens, UniProt P22303). Kind of data set: Inhibition of human erythrocyte AChE induced amyloid beta (1 to 40) aggregation at 25 uM after 24 hrs by ThT-based fluorometric method relative to control. An outline of the steps: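 HFIP-pretreated Aβ1-40 (230 µM final) co-incubated 24 h at room temperature with human AChE (2.3 µM; Aβ/AChE 100:1) ± compound in sodium phosphate buffer pH 8.0. Then 5 µM thioflavin T in glycine-NaOH pH 8.5 was added and read at ex 446/em 490 nm. Triplicate. % inhibition calculated from fluorescence with/without inhibitor, each minus its blank (Aβ alone, AChE alone, Aβ+inhibitor).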
Sequence of Acetylcholinesterase (Homo sapiens, UniProt P22303) (P22303 whole entry): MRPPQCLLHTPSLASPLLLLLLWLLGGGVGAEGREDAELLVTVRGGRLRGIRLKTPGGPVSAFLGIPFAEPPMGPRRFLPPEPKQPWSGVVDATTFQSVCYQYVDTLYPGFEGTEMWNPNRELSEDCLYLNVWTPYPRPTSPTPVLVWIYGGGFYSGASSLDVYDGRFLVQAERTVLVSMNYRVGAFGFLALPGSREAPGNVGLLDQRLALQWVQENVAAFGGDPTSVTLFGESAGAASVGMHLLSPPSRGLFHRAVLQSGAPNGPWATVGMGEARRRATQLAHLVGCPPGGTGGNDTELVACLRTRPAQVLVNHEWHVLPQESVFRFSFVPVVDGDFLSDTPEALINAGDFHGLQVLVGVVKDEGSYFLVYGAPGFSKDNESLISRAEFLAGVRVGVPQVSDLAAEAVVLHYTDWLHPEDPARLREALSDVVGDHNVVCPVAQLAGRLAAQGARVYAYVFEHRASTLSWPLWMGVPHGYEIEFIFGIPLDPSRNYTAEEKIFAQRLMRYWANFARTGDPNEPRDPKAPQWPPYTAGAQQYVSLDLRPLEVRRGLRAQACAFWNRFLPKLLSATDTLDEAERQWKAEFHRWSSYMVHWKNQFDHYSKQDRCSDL

Data set [13] can be described thus: Solubility of the compound in water. Format: physicochemical. Conditions: buffer.
The species entered for data set [14] is Rattus norvegicus. Kind of data set: Selectivity index, ratio of IC50 for rat serum BuChE to IC50 for rat cortex homogenate AChE. The procedure, abridged:
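Modified Ellman assay. AChE from 5% rat cortex homogenate, pre-incubated 5 min with iso-OMPA (4.0 mmol/L). BuChE from 25% rat serum. Enzyme incubated with compound (<1% DMSO) and acetyl- or butyrylthiocholine iodide (1 mmol/L) in phosphate buffer pH 7.4 for 15 min at 37 °C. DTNB added, read at 405 nm. IC50 from 3 independent experiments. Index = BuChE IC50/AChE IC50.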

Data set [15] deals with PC-12. Kind of data set: Neuroprotective activity against H2O2-induced cell injury in rat PC12 cells assessed as cell viability at 10 uM preincubated for 24 hrs followed by incubation with H2O2 for 2 hrs measured after 24 hrs by MTT assay (reference value: 43.9%). Format: functional. To be noted: read-out: Activity. The procedure, abridged: as §4
Data set [16] concerns SH-SY5Y. Kind of data set: Cytotoxicity against human SH-SY5Y cells assessed as reduction in cell viability up to 10 uM after 24 hrs by MTT assay. Format: cell-based. The procedure, abridged: as §2
Data set [17] is described as follows: Metal chelating activity assessed as inhibition of Cu2+ induced amyloid beta (1 to 42) aggregation at 25 uM after 24 hrs by ThT-based fluorometric method relative to control. An outline of the steps: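 Aβ1-42 (25 µM) with Cu2+ (25 µM, one equivalent) in 20 mM HEPES pH 6.6 with NaCl, incubated 24 h at 37 °C ± compound (25 µM). Then 5 µM thioflavin T in glycine-NaOH pH 8.5 was added and read at ex 446/em 490 nm. Triplicate. % inhibition relative to no-compound control.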

Activity calls are given as the source filed them. The calls are words filed in the database; no cut-off is given here.

Sequence of Amyloid-beta precursor protein (Homo sapiens) (P05067 whole entry): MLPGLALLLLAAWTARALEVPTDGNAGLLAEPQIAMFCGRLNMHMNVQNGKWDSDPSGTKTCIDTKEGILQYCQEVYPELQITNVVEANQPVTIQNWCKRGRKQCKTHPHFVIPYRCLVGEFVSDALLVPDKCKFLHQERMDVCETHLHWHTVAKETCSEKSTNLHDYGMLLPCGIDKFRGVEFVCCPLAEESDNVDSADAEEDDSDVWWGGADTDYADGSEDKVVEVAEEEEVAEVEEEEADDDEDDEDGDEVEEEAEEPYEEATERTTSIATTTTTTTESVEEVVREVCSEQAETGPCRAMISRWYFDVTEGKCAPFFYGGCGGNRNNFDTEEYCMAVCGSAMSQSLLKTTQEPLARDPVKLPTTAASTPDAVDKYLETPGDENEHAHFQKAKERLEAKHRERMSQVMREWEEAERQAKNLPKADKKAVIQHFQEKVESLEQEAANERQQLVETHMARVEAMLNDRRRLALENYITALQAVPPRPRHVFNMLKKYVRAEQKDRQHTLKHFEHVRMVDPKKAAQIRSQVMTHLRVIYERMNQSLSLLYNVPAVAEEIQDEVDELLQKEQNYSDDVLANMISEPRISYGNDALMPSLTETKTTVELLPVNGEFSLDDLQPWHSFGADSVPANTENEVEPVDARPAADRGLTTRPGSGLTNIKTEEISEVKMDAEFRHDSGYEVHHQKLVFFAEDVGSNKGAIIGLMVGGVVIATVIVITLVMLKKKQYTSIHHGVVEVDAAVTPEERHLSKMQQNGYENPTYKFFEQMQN
Sequence of Acetylcholinesterase (Electrophorus electricus, UniProt O42275) (O42275 whole entry): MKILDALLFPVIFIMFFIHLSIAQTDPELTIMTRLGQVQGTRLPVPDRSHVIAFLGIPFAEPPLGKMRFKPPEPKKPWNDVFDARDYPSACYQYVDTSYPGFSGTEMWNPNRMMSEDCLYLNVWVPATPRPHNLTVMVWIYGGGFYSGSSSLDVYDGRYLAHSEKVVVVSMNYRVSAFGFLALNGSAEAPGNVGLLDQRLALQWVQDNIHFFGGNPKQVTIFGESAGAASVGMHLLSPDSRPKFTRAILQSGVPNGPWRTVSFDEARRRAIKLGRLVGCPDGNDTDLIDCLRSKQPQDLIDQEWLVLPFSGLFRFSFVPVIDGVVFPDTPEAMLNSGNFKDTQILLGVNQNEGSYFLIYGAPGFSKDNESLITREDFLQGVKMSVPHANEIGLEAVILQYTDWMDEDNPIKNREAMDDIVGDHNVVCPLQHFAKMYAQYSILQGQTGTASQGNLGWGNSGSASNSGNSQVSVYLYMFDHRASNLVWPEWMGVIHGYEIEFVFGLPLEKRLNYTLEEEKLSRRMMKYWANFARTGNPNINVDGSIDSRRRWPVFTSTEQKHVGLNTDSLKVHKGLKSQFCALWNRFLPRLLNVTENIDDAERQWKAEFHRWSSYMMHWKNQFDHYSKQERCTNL
Sequence of Acetylcholinesterase (Electrophorus electricus) (O42275 24-633 limits assumed): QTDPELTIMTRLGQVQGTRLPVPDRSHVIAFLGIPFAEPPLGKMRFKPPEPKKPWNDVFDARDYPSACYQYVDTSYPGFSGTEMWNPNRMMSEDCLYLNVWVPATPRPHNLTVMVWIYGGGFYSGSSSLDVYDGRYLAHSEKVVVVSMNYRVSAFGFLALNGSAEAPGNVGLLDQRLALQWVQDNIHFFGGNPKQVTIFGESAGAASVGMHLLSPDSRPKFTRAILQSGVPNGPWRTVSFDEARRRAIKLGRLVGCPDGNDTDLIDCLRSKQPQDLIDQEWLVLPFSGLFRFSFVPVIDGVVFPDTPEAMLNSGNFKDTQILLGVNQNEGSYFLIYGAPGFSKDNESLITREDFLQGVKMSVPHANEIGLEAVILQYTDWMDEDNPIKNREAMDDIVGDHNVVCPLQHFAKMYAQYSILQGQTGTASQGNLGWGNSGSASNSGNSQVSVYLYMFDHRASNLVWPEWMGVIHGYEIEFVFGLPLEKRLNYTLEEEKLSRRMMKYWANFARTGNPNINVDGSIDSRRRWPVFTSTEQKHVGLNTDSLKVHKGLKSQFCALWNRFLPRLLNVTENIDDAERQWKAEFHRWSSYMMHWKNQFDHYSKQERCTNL

In the case of `CCN(CCCCNC(=O)COc1ccc(-c2cc(=O)c3c(O)c(OC)c(OC)cc3o2)cc1)Cc1ccccc1OC`, the outcome in [1] and in data set [11] was Active. Moreover, in data set [2], the viability at 24 h, 100 µM stood at 82.4%. The inhibition was 75.2% in data set [3]; 43.6% in data set [7]; “Dose-dependent effect” in data set [8]; 57.1% in data set [9]; 32.7% in [12]; 43.4% in [17]. The Activity result in data set [4] is “Dose-dependent effect”; in data set [6] it was 0.99 molar ratio; in [16] it was “Non-Toxic”. Moreover, in [5], the inhibition result was “Active”. The molecule also returned an IC50 in data set [10] of 15.9 µM. Also, the solubility entry in data set [13] is “Insoluble”. For the same molecule, in data set [14], the Ratio IC50 is above 9800. Besides, in data set [15], the viability at 10 µM amounted to 82.7%.
